# According to ChEMBL document CHEMBL4325838, “Norbornane-based cationic antimicrobial peptidomimetics targeting the bacterial membrane” (Eur J Med Chem, 2018):
# Key:
# [1] = test system: Staphylococcus aureus; assay: Antibacterial activity against methicillin-resistant Staphylococcus aureus ATCC 43300 after 20 hrs by micro-broth dilution assay; format: functional; conditions: ATCC 43300, 20 h
# [2] = test system: Acinetobacter baumannii; assay: Antibacterial activity against Acinetobacter baumannii ATCC 19606 after 18 to 20 hrs by broth microdilution assay; format: functional; conditions: ATCC 19606 = CIP 70.34 = JCM 6841
# Summary of the method: (§1)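 Bacteria grown overnight at 37 °C with shaking in nutrient broth or Mueller-Hinton broth (MHB). Cultures were diluted 50-fold in MHB and grown 1.5–3 h to mid-log phase, then set at 5×10^5 CFU/mL final. Compounds were 2-fold serially diluted, final 32 to 0.015 µg/mL, 1% DMSO. […] Two independent experiments of n = 2 (n = 4).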
# [3] = test system: Pseudomonas aeruginosa; assay: Antibacterial activity against Pseudomonas aeruginosa ATCC 27853 after 18 to 20 hrs by broth microdilution assay; format: functional; summary of the method: as §1
# [4] = test system: Klebsiella pneumoniae; assay: Antibacterial activity against multidrug-resistant Klebsiella pneumoniae ATCC 700603 after 18 to 20 hrs by broth microdilution assay; format: functional
# Summary of the method: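 Strains were grown overnight at 37 °C with shaking in nutrient broth or MHB, diluted 50-fold in MHB and grown 1.5–3 h to mid-log. Compounds were 2-fold serially diluted in MHB at 32 to 0.015 µg/mL final (1% DMSO) with 5×10^5 CFU/mL. […] Two independent experiments of n = 2 (n = 4).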
# [5] = test system: Escherichia coli; assay: Antibacterial activity against Escherichia coli ATCC 25922 after 18 to 20 hrs by broth microdilution assay; format: functional; summary of the method: as §1
# [6] = test system: Staphylococcus aureus; assay: Antibacterial activity against glycopeptide-intermediate resistant Staphylococcus aureus NARSA NRS17 after 18 to 20 hrs by broth microdilution assay
# [7] = test system: Staphylococcus aureus; assay: Antibacterial activity against glycopeptide-intermediate/methicillin-resistant Staphylococcus aureus NARSA NRS1 after 18 to 20 hrs by broth microdilution assay
# [8] = test system: Staphylococcus aureus; assay: Antibacterial activity against vancomycin-resistant Staphylococcus aureus NARSA VRS10 after 18 to 20 hrs by broth microdilution assay
# [9] = Cytotoxicity against HEK293 cells after 24 hrs by resazurin dye-based fluorescence analysis; format: cell-based; conditions: human
# Summary of the method: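 HEK293 cells were seeded at 3000/well in DMEM with 10% FBS and attached for 24 h at 37 °C, 5% CO₂. A compound concentration series was applied for 24 h. Resazurin was added at 10 µM for 2 h and fluorescence read at ex/em 560/590. Results are average percentage of control ± SD of duplicate wells.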
# [10] = test system: Staphylococcus aureus; assay: microbe, parasite or virus in culture; conditions: ATCC 43300
# [11] = test system: Streptococcus pneumoniae; assay: microbe, parasite or virus in culture; conditions: ATCC 700677
# [12] = test system: Candida albicans; assay: Antifungal activity against Candida albicans ATCC 90028 after 18 to 20 hrs by broth microdilution assay; format: functional
# [13] = test system: Cryptococcus neoformans; assay: Antifungal activity against Cryptococcus neoformans H99 ATCC 208821 after 18 to 20 hrs by broth microdilution assay; format: functional; conditions: var. grubii H99 ATCC 208821
# [14] = test system: Acinetobacter baumannii; assay: Antibacterial activity against Acinetobacter baumannii ATCC 19606 assessed as zone of inhibition at 50 ug/disc after 20 hrs by disk diffusion assay; format: functional; conditions: ATCC 19606 = CIP 70.34 = JCM 6841, 20 h, read-out: IZ
# Summary of the method: (§2)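 Disks loaded with 50 µg compound. Isolate suspensions were adjusted to 0.5 McFarland in 0.9% NaCl and swabbed onto nutrient agar plates, with zones of inhibition measured. Controls: 10 µg colistin sulphate disk, 10 µL DMSO, and a plate swabbed with saline from the dispenser.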
# [15] = test system: Pseudomonas aeruginosa; assay: Antibacterial activity against Pseudomonas aeruginosa ATCC 27853 assessed as zone of inhibition at 50 ug/disc after 20 hrs by disk diffusion assay; format: functional; conditions: ATCC 27853, 20 h, read-out: IZ; summary of the method: as §2
# [16] = test system: Klebsiella pneumoniae; assay: Antibacterial activity against Klebsiella pneumoniae ATCC 13883 assessed as zone of inhibition at 50 ug/disc after 20 hrs by disk diffusion assay; format: functional; conditions: ATCC 13883, 20 h, read-out: IZ; summary of the method: as §2
# [17] = test system: Staphylococcus aureus; assay: Antibacterial activity against methicillin-resistant Staphylococcus aureus ATCC 43300 assessed as zone of inhibition at 50 ug/disc after 20 hrs by disk diffusion assay; format: functional; conditions: ATCC 43300, 20 h, read-out: IZ
# Summary of the method: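 Disk diffusion, 50 µg compound per disk. Bacterial suspensions were adjusted to 0.5 McFarland in 0.9% NaCl and swabbed onto nutrient agar plates. Controls were a 10 µg colistin sulphate disk, 10 µL DMSO, and a plate swabbed with saline from the dispenser.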
# [18] = test system: Enterococcus faecium; assay: Antibacterial activity against Enterococcus faecium ATCC 700221 assessed as zone of inhibition at 50 ug/disc after 20 hrs by disk diffusion assay; format: functional; conditions: ATCC 700221, 20 h, read-out: IZ; summary of the method: as §2
# [19] = Drug localization in […] Escherichia coli ATCC 25922 at 10 ug/ml after 20 mins by confocal microscopic analysis; format: ADME
# Summary of the method: (§3)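 E. coli ATCC 25922 was grown overnight in LB broth at 37 °C with gentle shaking. Cells were exposed to 10 µg/mL fluorescent compound in LB for 20 min at 37 °C. Localisation was imaged by confocal microscopy, including 3D rendering.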
# [20] = Drug localization in peripheral region of methicillin-resistant Staphylococcus aureus subsp. aureus Rosenbach ATCC 43300 at 10 ug/ml after 20 mins by confocal microscopic analysis; format: ADME
# Summary of the method: (§4)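 MRSA ATCC 43300 was grown overnight in LB broth at 37 °C with gentle shaking, then incubated 20 min at 37 °C with 10 µg/mL fluorescent compound in LB. Cells were fixed in 4% paraformaldehyde for 20 min, wet-mounted on slides and imaged by confocal microscopy.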
# [21] = Drug localization in methicillin-resistant Staphylococcus aureus subsp. aureus Rosenbach ATCC 43300 at 10 ug/ml after 20 mins by confocal microscopic analysis; format: ADME; summary of the method: as §4
# [22] = test system: Escherichia coli; assay: Antibacterial activity against Escherichia coli ATCC 25922 after 20 hrs by micro-broth dilution assay; format: functional; conditions: ATCC 25922, 20 h
# [23] = test system: Pseudomonas aeruginosa; assay: Antibacterial activity against Pseudomonas aeruginosa ATCC 27853 after 20 hrs by micro-broth dilution assay; format: functional; conditions: ATCC 27853, 20 h
# [24] = Drug localization in peripheral region of […] Escherichia coli ATCC 25922 at 10 ug/ml after 20 mins by confocal microscopic analysis; format: ADME; summary of the method: as §3
structure (smiles),measurement,setting,value
CCCCCCCCCCCCCCCC1O[C@@H]2[C@@H]3C[C@H]([C@@H]2O1)[C@@H](C(=O)NCCNC(=N)N)[C@@H]3C(=O)NCCNC(=N)N.Cl.Cl (some centres undefined),MIC,[1],1 µg/mL
CCCCCCCC1O[C@@H]2[C@@H]3C[C@H]([C@@H]2O1)[C@@H](C(=O)NCCNC(=O)c1ccc(C(=O)NC(=N)N)[nH]1)[C@@H]3C(=O)NCCNC(=O)c1ccc(C(=O)NC(=N)N)[nH]1.Cl.Cl (some centres undefined),MIC,[2],> 128 µg/mL
same,MIC,[3],> 128 µg/mL
same,MIC,[4],> 128 µg/mL
same,MIC,[5],> 128 µg/mL
same,MIC,[6],> 128 µg/mL
same,MIC,[7],> 128 µg/mL
same,MIC,[8],128 µg/mL
same,CC50 at 24 h,[9],> 100 µg/mL
same,MIC,[10],> 128 µg/mL
same,MIC,[11],> 128 µg/mL
CCCCCCCC1O[C@@H]2[C@@H]3C[C@H]([C@@H]2O1)[C@@H](C(=O)NCCNC(=N)NCc1ccccc1)[C@@H]3C(=O)NCCNC(=N)NCc1ccccc1.Cl.Cl (some centres undefined),MIC,[2],> 32 µg/mL
same,MIC,[3],32 µg/mL
same,MIC,[4],> 32 µg/mL
same,MIC,[5],8 µg/mL
same,MIC,[6],1 µg/mL
same,MIC,[7],2 µg/mL
same,MIC,[8],1 µg/mL
same,MIC,[12],128 µg/mL
same,MIC,[13],2 µg/mL
same,zone of inhibition at 50 µg/disc,[14],10 mm
same,zone of inhibition at 50 µg/disc,[15],13 mm
same,zone of inhibition at 50 µg/disc,[16],15 mm
same,zone of inhibition at 50 µg/disc,[17],17 mm
same,zone of inhibition at 50 µg/disc,[18],18 mm
same,CC50 at 24 h,[9],> 50 µg/mL
same,MIC,[10],2 µg/mL
same,MIC,[11],2 µg/mL
CCCCCCCCCCCCCCCC1O[C@@H]2[C@@H]3C[C@H]([C@@H]2O1)[C@@H](C(=O)NCCNC(=N)NCc1ccccc1)[C@@H]3C(=O)NCCNC(=N)NCc1ccccc1.Cl.Cl (some centres undefined),MIC,[2],> 128 µg/mL
same,MIC,[3],> 128 µg/mL
same,MIC,[4],> 128 µg/mL
same,MIC,[5],> 128 µg/mL
same,MIC,[6],0.25 µg/mL
same,MIC,[7],0.5 µg/mL
same,MIC,[8],0.5 µg/mL
same,CC50 at 24 h,[9],7.8 µg/mL
same,MIC,[10],0.25 µg/mL
same,MIC,[11],1 µg/mL
Cl.Cl.Cl.N=C(N)NCCNC(=O)[C@@H]1[C@@H]2C[C@@H]([C@H]3OC(CCCCCCCCCCCN)O[C@@H]23)[C@H]1C(=O)NCCNC(=N)N (some centres undefined),MIC,[2],> 32 µg/mL
same,MIC,[3],> 32 µg/mL
same,MIC,[4],> 32 µg/mL
same,MIC,[5],> 32 µg/mL
same,MIC,[6],16 µg/mL
same,MIC,[7],8 µg/mL
same,MIC,[8],8 µg/mL
same,zone of inhibition at 50 µg/disc,[14],12 mm
same,zone of inhibition at 50 µg/disc,[15],12 mm
same,zone of inhibition at 50 µg/disc,[16],14.5 mm
same,zone of inhibition at 50 µg/disc,[17],14 mm
same,CC50 at 24 h,[9],> 50 µg/mL
same,MIC,[10],16 µg/mL
same,MIC,[11],8 µg/mL
CCCNc1ccc([N+](=O)[O-])c2nonc12,Drug uptake,[19],Active
same,Drug uptake,[20],Active
CCCN1C(=O)c2cccc3c(N)ccc(c23)C1=O,Drug uptake,[21],Active
same,Drug uptake,[19],Active
CC/C(=C(\c1ccccc1)c1ccc(OCCN(C)C)cc1)c1ccccc1 [TAMOXIFEN],CC50 at 24 h,[9],13 µg/mL
OC(Cn1cncn1)(Cn1cncn1)c1ccc(F)cc1F [FLUCONAZOLE],MIC,[12],1 µg/mL
same,MIC,[13],8 µg/mL
Cl.Cl.N=C(N)NCCNC(=O)[C@@H]1[C@@H]2C[C@@H]([C@@H](OCc3ccc(C(F)(F)F)cc3)[C@H]2OCc2ccc(C(F)(F)F)cc2)[C@H]1C(=O)NCCNC(=N)N,MIC,[1],8 µg/mL
same,MIC,[22],8 µg/mL
same,MIC,[23],8 µg/mL
CCCNc1ccc2c3c(cccc13)C(=O)N(CCCCCCCCCCCC1O[C@@H]3[C@@H]4C[C@H]([C@@H]3O1)[C@@H](C(=O)NCCNC(=N)N)[C@@H]4C(=O)NCCNC(=N)N)C2=O.Cl.Cl (some centres undefined),MIC,[2],> 32 µg/mL
same,MIC,[3],> 32 µg/mL
same,MIC,[4],> 32 µg/mL
same,MIC,[5],> 32 µg/mL
same,MIC,[6],4 µg/mL
same,MIC,[7],4 µg/mL
same,MIC,[8],2 µg/mL
same,MIC,[12],128 µg/mL
same,MIC,[13],0.25 µg/mL
same,CC50 at 24 h,[9],> 50 µg/mL
same,Drug uptake,[21],Active
same,Drug uptake,[19],Active
same,Drug uptake,[20],Active
same,Drug uptake,[24],Active
same,MIC,[10],1 µg/mL
same,MIC,[11],1 µg/mL
Cl.Cl.N=C(N)NCCNC(=O)[C@@H]1[C@@H]2C[C@@H]([C@H]3OC(CCCCCCCCCCCNc4ccc([N+](=O)[O-])c5nonc45)O[C@@H]23)[C@H]1C(=O)NCCNC(=N)N (some centres undefined),MIC,[2],32 µg/mL
same,MIC,[3],32 µg/mL
same,MIC,[4],> 32 µg/mL
same,MIC,[5],8 µg/mL
same,MIC,[6],1 µg/mL
same,MIC,[7],4 µg/mL
same,MIC,[8],0.5 µg/mL
same,MIC,[12],16 µg/mL
same,MIC,[13],4 µg/mL
same,zone of inhibition at 50 µg/disc,[15],9 mm
same,zone of inhibition at 50 µg/disc,[16],8.5 mm
same,zone of inhibition at 50 µg/disc,[17],9 mm
same,CC50 at 24 h,[9],> 50 µg/mL
same,Drug uptake,[21],Active
same,Drug uptake,[19],Active
same,Drug uptake,[20],Active
same,Drug uptake,[24],Active
same,MIC,[10],1 µg/mL
same,MIC,[11],1 µg/mL
CN[C@H](CC(C)C)C(=O)N[C@H]1C(=O)N[C@@H](CC(N)=O)C(=O)N[C@H]2C(=O)N[C@H]3C(=O)N[C@H](C(=O)N[C@H](C(=O)O)c4cc(O)cc(O)c4-c4cc3ccc4O)[C@H](O)c3ccc(c(Cl)c3)Oc3cc2cc(c3O[C@@H]2O[C@H](CO)[C@@H](O)[C@H](O)[C@H]2O[C@H]2C[C@](C)(N)[C@H](O)[C@H](C)O2)Oc2ccc(cc2Cl)[C@H]1O [VANCOMYCIN],MIC,[8],> 64 µg/mL
same,MIC,[11],1 µg/mL
